An excerpt weighted towards active compounds, which were near 1.9% of everything screened.
TbMetRS inhib: T. brucei MetRS inhibitors, primary screen, biochemical, luminescence; methionyl-tRNA synthetase (Trypanosoma brucei brucei); purified T. brucei MetRS, ATP depletion, Kinase-Glo luminescence; inhibition, % at 11.9 µM; hit rate 0.4% among 360,000; AID 624268, 2012;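 active = inhibition above a per-plate cutoff of the control wells' mean inhibition plus 3 SD, cut at about 5.5% in these data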;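 note: 0% = DMSO wells median and 100% = median of wells with control inhibitor compound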
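Test system – parasite MetRS enzyme · Reagent – substrates ATP, L-methionine and bulk Escherichia coli tRNA · Doses – 11.9 µM compound single dose, 0.9% DMSO · Times – 15 min enzyme-compound preincubation, 2 h reaction, 10 min detection, 25 °C · Signal – Kinase-Glo luminescence, ATP depletion format · Controls – DMSO-only wells as low control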
PLC-beta3 inh: human PLC-beta3 inhibitors, primary screen, biochemical, fluorescence; hit rate 0.18% among 370,000; 1-phosphatidylinositol 4,5-bisphosphate phosphodiesterase beta-3 (Homo sapiens), Q01970; Purified PLC-beta3, fluorogenic substrate; inhibition, % at 12.2 µM;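 note: 0% = median of compound wells on plate and 100% = full blocker control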
sPLA2-III inh: human group III sPLA2 inhibitors, primary screen, biochemical, QFRET, BODIPY PC-A2 liposome substrate; Group 3 secretory phospholipase A2 (Homo sapiens), Q9NZ20; inhibition, % at 12.2 µM; hit rate 0.56% among 370,000; AID 743126, 2013; QFRET BODIPY PC-A2 liposome hydrolysis, fluorescence;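 active = inhibition above mean plus 3 SD of compounds lying within the high and low control bounds, cut at about 19% in these data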;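 note: 0% = median of test compound wells and 100% = no enzyme DMSO wells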
Target sequence (Q9NZ20 whole entry, looked up): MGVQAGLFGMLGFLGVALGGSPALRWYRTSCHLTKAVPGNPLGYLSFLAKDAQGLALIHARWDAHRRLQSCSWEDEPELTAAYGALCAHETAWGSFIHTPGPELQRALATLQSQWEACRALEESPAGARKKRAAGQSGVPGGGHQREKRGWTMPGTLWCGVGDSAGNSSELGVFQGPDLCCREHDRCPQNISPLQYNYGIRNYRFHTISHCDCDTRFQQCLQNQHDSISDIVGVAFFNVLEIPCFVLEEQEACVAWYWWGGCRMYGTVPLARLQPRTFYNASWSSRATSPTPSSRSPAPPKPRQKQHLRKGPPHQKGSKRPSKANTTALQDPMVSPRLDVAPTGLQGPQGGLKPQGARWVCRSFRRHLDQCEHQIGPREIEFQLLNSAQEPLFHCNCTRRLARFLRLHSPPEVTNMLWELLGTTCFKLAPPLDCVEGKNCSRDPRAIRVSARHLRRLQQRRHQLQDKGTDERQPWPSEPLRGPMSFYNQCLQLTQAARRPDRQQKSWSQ
PLC-gamma1 inh: PLC-gamma1 enzyme inhibitors, primary screen, biochemical, fluorescence, purified enzyme; hit rate 0.84% among 370,000; 1-phosphatidylinositol 4,5-bisphosphate phosphodiesterase gamma-1 (Homo sapiens), P19174; inhibition, % at 12.2 µM; fluorogenic substrate; in the data active = inhibition above about 9.5%
PLCg1 ctr: PLC-gamma1 enzyme inhibitors, counter-screen for PLC-beta3 inhibitor project, biochemical, fluorescence. inhibition, % at 12.3 µM. hit rate 3.1% among 3,300. purified PLC-gamma1, fluorogenic substrate. AID 743258, 2014. shares compounds with PLC-gamma1 inh; in the data active = inhibition above about 9.5%
PLCbeta3 conf: PLC-beta3 inhibitor confirmation, biochemical, fluorescence, purified enzyme. inhibition, % at 12.3 µM. fluorogenic substrate fluorescence. hit rate 1% among 3,300. shares compounds with PLC-gamma1 inh
Active calls of the source: *; x = no result shown. Cut-off read from the data, not from the text of the source, unless noted: active = inhibition above about 11%; inactive = the rest.

SMILES	TbMetRS inhib	PLC-beta3 inh	sPLA2-III inh	PLC-gamma1 inh	PLCg1 ctr	PLCbeta3 conf
O=c1c2[nH]c3ccc(F)cc3c2ncn1CCCN1CCOCC1	-1	-5	-1	-4	x	x
COc1cc(C2CC(=O)Oc3cc(O)ccc32)cc(OC)c1OC (stereo not given)	-2	-4	2	0	x	x
CC(C)CNC(=O)OCc1cn(Cc2cc(F)ccc2F)nn1	x	-3	6	0	x	x
O=C(NCCc1ccccc1)c1nccc2ccccc12	0	1	4	2	x	x
COC(=O)[C@H](CC(C)C)NC(=O)Nc1ccc2c(c1)OCCO2	-1	9	6	12*	-5	-3
CCN1CCN(c2nc(N)c([N+](=O)[O-])c(Nc3ccc(C)c(C)c3)n2)CC1	0	0	2	2	x	x
Cc1cc(C)cc(N(CC(=O)NC2CCC(C)CC2)S(=O)(=O)c2ccccc2)c1 (stereo not given)	x	-4	4	-1	x	x
CC(=O)Nc1ccc(NC(=O)CCCSc2nc3ccccc3[nH]2)cc1	0	2	6	13*	5	5
CC(=O)c1ccc(N2CCN(C(=O)c3ccc(Br)cc3)CC2)c(F)c1	-1	12*	-3	2	-12	-10
COc1cc(NS(=O)(=O)c2ccc(NC(=O)CN3C(=O)c4ccccc4C3=O)cc2)nc(OC)n1	0	5	-15	12*	3	10
COc1ccc(NC(=O)C(Sc2nnc(-c3ccncc3)n2-c2ccccc2C)c2ccccc2)cc1Cl (stereo not given)	0	4	-18	11*	2	-3
CC(=O)Nc1ccc(NC(=S)NC(=O)c2ccc(-c3ccccc3)cc2)cc1	0	-8	4	2	x	x
O=C(NCc1ccccc1Cl)c1ccc(CS(=O)Cc2ccc(Cl)cc2)o1 (stereo not given)	0	-5	-26	9.5*	2	7
COc1ccc(C(=O)NNC(=S)NC(=O)c2ccc(F)cc2)cc1Br	0	-6	0	2	x	x
COc1ccc(/C=C/S(=O)(=O)NCCc2ccccc2)c(CNC(=O)OC(C)(C)C)c1	x	-4	-16	-4	x	x
CC(C)[C@@H]1CC[C@@H](C)C[C@H]1OC(=O)C[n+]1cc(-c2ccc(Cl)cc2)n2c1CCCCC2	0	-3	-20	12*	1	-2
O=C(CSCc1ccc([N+](=O)[O-])cc1)N/N=C/c1ccncc1	1	0	1	4	x	x
Cc1ccc(-c2cc(-c3nnc(SCC(=O)N4CCOCC4)n3N)[nH]n2)cc1	x	2	0	2	x	x
COc1ccc(Cn2ccc3ccc(-c4ccc5ccn(C(=O)c6cccc(OC)c6)c5c4)cc32)cc1	x	-55	-9	-34	x	x
O=C(NCCCc1ccccc1)OC1CC2CC1[C@H]1CCCCN1[C@H]2Cc1ccccc1 (stereo not given in full)	x	-1	-3	0	x	x
CN(CC(O)CN)CC(O)CN1CCCCC1 (stereo not given)	-1	2	5	9.6*	-4	-2
Cc1ccc(-c2nnc(SCC(=O)NC3CCCC3)n2N)cc1	0	9	0	12*	-3	0
O=C(N/N=C/C(Cl)=C/c1ccc([N+](=O)[O-])cc1)C(=O)Nc1cccc(C(=O)O)c1	0	6	10	13*	-22	-19
CCOC(=O)[C@@]12CN(C(=O)OC(C)(C)C)CC=C1N(Cc1ccc(OC)cc1)C(=O)[C@H]2CC(=O)NCc1cccs1	x	3	-6	2	x	x
Cc1cc2nc(-c3ccc(SCC(=O)Nc4ccc5c(c4)OCCO5)nc3)[nH]c2cc1C	0	-86	-30	-90	x	x
S=c1[nH]nc(Cc2ccccc2)n1-c1ccccc1	-1	1	14	-3	x	x
Cc1cccc(CN(C)CCc2ccccn2)c1	-1	0	0	1	x	x
Cc1cccc(OCC(=O)OCC(=O)N2CCCc3ccccc32)c1C	0	-4	0	11*	0	3
Cc1ccc(CN2CCCCC(NC(=O)c3ccc(Br)cc3)C2=O)cc1 (stereo not given)	x	1	9	6	x	x
COc1ccc(OC)c(NC(=O)CCNS(=O)(=O)c2ccc3c(c2)oc(=O)n3C)c1	-1	12*	-1	6	-3	-2
